Experimental data reported in ChEMBL document CHEMBL1777764, “Synthesis and evaluation of 1-(1H-indol-3-yl)ethanamine derivatives as new antibacterial agents” (Bioorg Med Chem, 2011).
In brackets after ≈: the same amount, converted by molar mass.

What was measured:
Staphylococcus aureus [1] = test: Antibacterial activity against Staphylococcus aureus CIP 65.6 after 18 hrs by broth microdilution method; format: functional
Procedure, shortened: (§1)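 MIC by broth microdilution per ISO 20776-1:2006 and CLSI M07-A8. Inoculum 10^6 cfu/ml in Mueller-Hinton broth with compound serially diluted, final concentrations 2 to 128 ug/ml, duplicate rows, no-drug growth control. Incubation 18 h at 37 °C. MIC taken as lowest concentration giving complete inhibition of visible growth. Each compound tested at least twice.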

KB [2] = test: Cytotoxicity against human KB cells at 1 uM; format: cell-based
Staphylococcus aureus [3] = test: Antibacterial activity against Staphylococcus aureus CIP 103428 after 18 hrs by broth microdilution method; format: functional; procedure, shortened: as §1
Streptococcus pneumoniae [4] = test: Antibacterial activity against Streptococcus pneumoniae ATCC 49619 after 18 hrs by broth microdilution method; format: functional; conditions: ATCC 49619, 18 h
Procedure, shortened: (§2)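 MIC by broth microdilution per ISO 20776-1:2006 and CLSI M07-A8. Inoculum 10^6 cfu/ml in Mueller-Hinton broth […]. Compound serially diluted, final 2 to 128 ug/ml, duplicate rows, no-drug growth control. Read after 18 h at 37 °C as lowest concentration fully inhibiting visible growth. At least two experiments.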

Staphylococcus aureus [5] = test: Antibacterial activity against Staphylococcus aureus ATCC 29213 after 18 hrs by broth microdilution method; format: functional; procedure, shortened: as §1
Staphylococcus aureus [6] = test: Antibacterial activity against methicillin-resistant Staphylococcus aureus ATCC 33592 after 18 hrs by broth microdilution method; format: functional
Procedure, shortened: (§3)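 Broth microdilution following ISO 20776-1:2006 and CLSI M07-A8, in Mueller-Hinton broth. Inoculum was 10^6 cfu/ml, with compound serial dilutions spanning 2 to 128 ug/ml and a compound-free growth control well. Plates were incubated 18 h at 37 °C. MIC was the lowest concentration giving complete inhibition of visible growth. Each compound was tested at least twice.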

[7] = tested on: Staphylococcus epidermidis; test: Antibacterial activity against Staphylococcus epidermidis CIP 103627 after 18 hrs by broth microdilution method; format: functional; procedure, shortened: as §1
Staphylococcus aureus [8] = test: Antibacterial activity against Staphylococcus aureus ATCC 6538 after 18 hrs by broth microdilution method; format: functional; procedure, shortened: as §1
[9] = tested on: Staphylococcus epidermidis; test: Antibacterial activity against Staphylococcus epidermidis ATCC 12228 after 18 hrs by broth microdilution method; format: functional; procedure, shortened: as §1
HCT-116 [10] = test: Cytotoxicity against human HCT116 cells at 1 uM; format: cell-based; conditions: hct-116, 1 µM
Staphylococcus aureus [11] = test: Antibacterial activity against methicillin-resistant Staphylococcus aureus CIP 65.25 after 18 hrs by broth microdilution method; format: functional; procedure, shortened: as §3
Staphylococcus aureus [12] = test: Antibacterial activity against vancomycin intermediate Staphylococcus aureus […] after 18 hrs by broth microdilution method; format: functional; procedure, shortened: as §3
Staphylococcus aureus [13] = test: Antibacterial activity against Staphylococcus aureus ATCC 9144 after 18 hrs by broth microdilution method; format: functional; procedure, shortened: as §1
[14] = tested on: Staphylococcus epidermidis; test: Antibacterial activity against Staphylococcus epidermidis CIP 81.55 after 18 hrs by broth microdilution method; format: functional; procedure, shortened: as §1
Streptococcus pneumoniae [15] = test: Antibacterial activity against Streptococcus pneumoniae ATCC 6303 after 18 hrs by broth microdilution method; format: functional; conditions: ATCC 6303, 18 h; procedure, shortened: as §2
Staphylococcus aureus [16] = test: Antibacterial activity against Staphylococcus aureus ATCC 25923 after 18 hrs by broth microdilution method; format: functional; procedure, shortened: as §1
MRC5 [17] = test: Cytotoxicity against human MRC5 cells at 1 uM; format: cell-based; conditions: mrc5, 1 µM
MRC5 [18] = test: Cytotoxicity against human MRC5 cells at 10 uM; format: cell-based; conditions: mrc5, 10 µM
KB [19] = test: Cytotoxicity against human KB cells at 10 uM; format: cell-based
HCT-116 [20] = test: Cytotoxicity against human HCT116 cells at 10 uM; format: cell-based; conditions: hct-116, 10 µM
Escherichia coli = test: Antibacterial activity against Escherichia coli ATCC 25922 after 18 hrs by broth microdilution method; format: functional; procedure, shortened: as §3

Compound	MIC (Staphylococcus aureus [1]; CIP 65.6, 18 h) [µg/mL]	Activity (KB [2])	MIC (Staphylococcus aureus [3]; CIP 103428, 18 h) [µg/mL]	MIC (Streptococcus pneumoniae [4]) [µg/mL]	MIC (Staphylococcus aureus [5]; ATCC 29213, 18 h) [µg/mL]	MIC (Staphylococcus aureus [6]; ATCC 33592, 18 h) [µg/mL]	MIC ([7]; CIP 103627, 18 h) [µg/mL]	MIC (Staphylococcus aureus [8]; ATCC 6538, 18 h) [µg/mL]	MIC ([9]; ATCC 12228, 18 h) [µg/mL]	Activity (HCT-116 [10])	MIC (Staphylococcus aureus [11]; CIP 65.25, 18 h) [µg/mL]	MIC (Staphylococcus aureus [12]) [µg/mL]	MIC (Staphylococcus aureus [13]; ATCC 9144, 18 h) [µg/mL]	MIC ([14]; CIP 81.55, 18 h) [µg/mL]	MIC (Streptococcus pneumoniae [15]) [µg/mL]	MIC (Staphylococcus aureus [16]; ATCC 25923, 18 h) [µg/mL]	Activity (MRC5 [17])	Activity (MRC5 [18])	Activity (KB [19])	Activity (HCT-116 [20])	further results
CC(C)(C)OC(=O)NCC(c1c[nH]c2ccc(Cl)cc12)N(O)Cc1ccccc1 (centres undefined)	16 (≈ 38.5 µM)	Non-toxic	16 (≈ 38.5 µM)	64 (≈ 154 µM)	16 (≈ 38.5 µM)	16 (≈ 38.5 µM)	16 (≈ 38.5 µM)	16 (≈ 38.5 µM)	16 (≈ 38.5 µM)	Non-toxic	16 (≈ 38.5 µM)	16 (≈ 38.5 µM)	16 (≈ 38.5 µM)	16 (≈ 38.5 µM)	64 (≈ 154 µM)	16 (≈ 38.5 µM)	Non-toxic				
CC(C)CC(NO)c1c[nH]c2ccc(F)cc12 (centres undefined)	32 (≈ 135 µM)	Non-toxic	32 (≈ 135 µM)		32 (≈ 135 µM)		32 (≈ 135 µM)	32 (≈ 135 µM)	32 (≈ 135 µM)	Non-toxic			32 (≈ 135 µM)	32 (≈ 135 µM)		32 (≈ 135 µM)	Non-toxic	Non-toxic	Non-toxic	Non-toxic	
CC(NO)c1c[nH]c2ccc(I)cc12 (centres undefined)	64 (≈ 212 µM)	Non-toxic	64 (≈ 212 µM)		64 (≈ 212 µM)		32 (≈ 106 µM)	64 (≈ 212 µM)	32 (≈ 106 µM)	Non-toxic			64 (≈ 212 µM)	32 (≈ 106 µM)		64 (≈ 212 µM)	Non-toxic	Non-toxic	Non-toxic	Non-toxic	
CC(C)(C)OC(=O)NCC(c1c[nH]c2ccc(I)cc12)N(O)Cc1ccccc1 (centres undefined)	8 (≈ 15.8 µM)	Non-toxic	8 (≈ 15.8 µM)	64 (≈ 126 µM)	8 (≈ 15.8 µM)	8 (≈ 15.8 µM)	8 (≈ 15.8 µM)	8 (≈ 15.8 µM)	8 (≈ 15.8 µM)	Non-toxic	8 (≈ 15.8 µM)	8 (≈ 15.8 µM)	8 (≈ 15.8 µM)	8 (≈ 15.8 µM)	64 (≈ 126 µM)	8 (≈ 15.8 µM)	Non-toxic				
CC(C)(C)OC(=O)NCC(c1c[nH]c2cc(Br)ccc12)N(O)Cc1ccccc1 (centres undefined)	8 (≈ 17.4 µM)	Non-toxic	8 (≈ 17.4 µM)	> 128	8 (≈ 17.4 µM)	16 (≈ 34.8 µM)	16 (≈ 34.8 µM)	8 (≈ 17.4 µM)	16 (≈ 34.8 µM)	Non-toxic	16 (≈ 34.8 µM)	16 (≈ 34.8 µM)	8 (≈ 17.4 µM)	16 (≈ 34.8 µM)	> 128	8 (≈ 17.4 µM)	Non-toxic	Non-toxic	Non-toxic	Non-toxic	
CC(C)CC(NO)c1c[nH]c2ccc(Cl)cc12 (centres undefined)	16 (≈ 63.3 µM)	Non-toxic	16 (≈ 63.3 µM)		16 (≈ 63.3 µM)		32 (≈ 127 µM)	16 (≈ 63.3 µM)	32 (≈ 127 µM)	Non-toxic			16 (≈ 63.3 µM)	32 (≈ 127 µM)		16 (≈ 63.3 µM)	Non-toxic	Non-toxic	Non-toxic	Non-toxic	
CC(C)(C)OC(=O)NCC(c1c[nH]c2cc(Cl)ccc12)N(O)Cc1ccccc1 (centres undefined)	16 (≈ 38.5 µM)	Non-toxic	16 (≈ 38.5 µM)	> 128	16 (≈ 38.5 µM)	16 (≈ 38.5 µM)	16 (≈ 38.5 µM)	16 (≈ 38.5 µM)	16 (≈ 38.5 µM)	Non-toxic	16 (≈ 38.5 µM)	16 (≈ 38.5 µM)	16 (≈ 38.5 µM)	16 (≈ 38.5 µM)	> 128	16 (≈ 38.5 µM)	Non-toxic				
CC(C)CC(NO)c1c[nH]c2ccc(Br)cc12 (centres undefined)	32 (≈ 108 µM)	Non-toxic	32 (≈ 108 µM)		32 (≈ 108 µM)		16 (≈ 53.8 µM)	32 (≈ 108 µM)	16 (≈ 53.8 µM)	Non-toxic			32 (≈ 108 µM)	16 (≈ 53.8 µM)		32 (≈ 108 µM)	Non-toxic	Non-toxic	Non-toxic	Non-toxic	
CC(C)CC(NO)c1c[nH]c2ccccc12 (centres undefined)	64 (≈ 293 µM)	Non-toxic	64 (≈ 293 µM)		64 (≈ 293 µM)		32 (≈ 147 µM)	64 (≈ 293 µM)	32 (≈ 147 µM)	Non-toxic			64 (≈ 293 µM)	32 (≈ 147 µM)		64 (≈ 293 µM)	Non-toxic	Non-toxic	Non-toxic	Non-toxic	
CC(NO)c1c[nH]c2ccc(Cl)cc12 (centres undefined)	32 (≈ 152 µM)	Non-toxic	32 (≈ 152 µM)		32 (≈ 152 µM)		16 (≈ 76 µM)	32 (≈ 152 µM)	16 (≈ 76 µM)	Non-toxic			32 (≈ 152 µM)	16 (≈ 76 µM)		32 (≈ 152 µM)	Non-toxic	Non-toxic	Non-toxic	Non-toxic	
CC(C)CC(NO)c1c[nH]c2ccc(I)cc12 (centres undefined)	32 (≈ 93 µM)	Non-toxic	32 (≈ 93 µM)		32 (≈ 93 µM)		16 (≈ 46.5 µM)	32 (≈ 93 µM)	16 (≈ 46.5 µM)	Non-toxic			32 (≈ 93 µM)	16 (≈ 46.5 µM)		32 (≈ 93 µM)	Non-toxic	Non-toxic	Non-toxic	Non-toxic	
CC(C)(C)OC(=O)NCC(c1c[nH]c2ccc(Br)cc12)N(O)Cc1ccccc1 (centres undefined)	8 (≈ 17.4 µM)	Non-toxic	8 (≈ 17.4 µM)	128 (≈ 278 µM)	8 (≈ 17.4 µM)	16 (≈ 34.8 µM)	16 (≈ 34.8 µM)	8 (≈ 17.4 µM)	16 (≈ 34.8 µM)	Non-toxic	16 (≈ 34.8 µM)	8 (≈ 17.4 µM)	8 (≈ 17.4 µM)	16 (≈ 34.8 µM)	128 (≈ 278 µM)	8 (≈ 17.4 µM)	Non-toxic	Non-toxic	Non-toxic	Non-toxic	
CC(C)CC(c1c[nH]c2ccccc12)N(O)Cc1ccccc1 (centres undefined)	32 (≈ 104 µM)	Non-toxic	32 (≈ 104 µM)		32 (≈ 104 µM)		16 (≈ 51.9 µM)	32 (≈ 104 µM)	16 (≈ 51.9 µM)	Non-toxic			32 (≈ 104 µM)	16 (≈ 51.9 µM)		32 (≈ 104 µM)	Non-toxic	Non-toxic	Non-toxic	Non-toxic	
GENTAMICIN												> 64									MIC (Staphylococcus aureus [1]): 0.125 µg/mL; MIC (Staphylococcus aureus [3]): 0.125 µg/mL; MIC (Staphylococcus aureus [5]): 0.125 µg/mL; MIC (Staphylococcus aureus [6]): 0.25 µg/mL; MIC [7]: 0.125 µg/mL; MIC (Staphylococcus aureus [8]): 0.125 µg/mL; MIC [9]: 0.125 µg/mL; MIC (Escherichia coli): 1 µg/mL; MIC (Staphylococcus aureus [11]): 0.25 µg/mL; MIC (Staphylococcus aureus [13]): 0.125 µg/mL; MIC [14]: 0.125 µg/mL; MIC (Staphylococcus aureus [16]): 0.125 µg/mL
